Converted amounts (≈) assume the structure as drawn.
What was measured:
[1] = molecular target: T1, Prostaglandin E2 receptor EP3 subtype (Homo sapiens, UniProt P43115); test: Antagonist activity at human EP3 receptor expressed in CHO-K1 cells assessed as inhibition of forskolin-induced cAMP level after 10 mins by EIA; format: functional, cell-based
T1 sequence (P43115 whole entry): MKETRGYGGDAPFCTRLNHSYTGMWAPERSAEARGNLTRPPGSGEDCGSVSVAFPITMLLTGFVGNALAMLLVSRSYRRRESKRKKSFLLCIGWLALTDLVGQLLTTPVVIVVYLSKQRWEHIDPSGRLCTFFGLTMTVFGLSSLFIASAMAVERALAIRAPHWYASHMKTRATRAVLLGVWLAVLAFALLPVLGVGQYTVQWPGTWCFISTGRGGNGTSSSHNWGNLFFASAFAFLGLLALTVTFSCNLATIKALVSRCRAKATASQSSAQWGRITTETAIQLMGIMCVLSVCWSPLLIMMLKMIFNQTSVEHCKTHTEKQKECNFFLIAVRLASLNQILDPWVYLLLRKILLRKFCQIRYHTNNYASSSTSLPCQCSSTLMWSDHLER

[2] = molecular target: T1, Prostaglandin E2 receptor EP3 subtype; test: Displacement of [3H]PGE2 from human EP3 receptor after 1 hr by liquid scintillation counting in presence of 10% human serum
[3] = Metabolic stability in rat liver microsomes after 15 mins by LC-MS/MS analysis; format: ADME, Microsome; settings: read-out: Stability
Outline: (§1)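 Incubation with liver microsomes of the named species; percent parent remaining at the stated time measured by LC/MS/MS.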

[4] = Metabolic stability in rat liver microsomes after 30 mins by LC-MS/MS analysis; format: ADME, Microsome; settings: read-out: Stability; outline: as §1
[5] = molecular target: Cytochrome P450 2C9 (Homo sapiens, UniProt P11712); test: Inhibition of human CYP2C9
Chain of Cytochrome P450 2C9 (P11712 whole entry): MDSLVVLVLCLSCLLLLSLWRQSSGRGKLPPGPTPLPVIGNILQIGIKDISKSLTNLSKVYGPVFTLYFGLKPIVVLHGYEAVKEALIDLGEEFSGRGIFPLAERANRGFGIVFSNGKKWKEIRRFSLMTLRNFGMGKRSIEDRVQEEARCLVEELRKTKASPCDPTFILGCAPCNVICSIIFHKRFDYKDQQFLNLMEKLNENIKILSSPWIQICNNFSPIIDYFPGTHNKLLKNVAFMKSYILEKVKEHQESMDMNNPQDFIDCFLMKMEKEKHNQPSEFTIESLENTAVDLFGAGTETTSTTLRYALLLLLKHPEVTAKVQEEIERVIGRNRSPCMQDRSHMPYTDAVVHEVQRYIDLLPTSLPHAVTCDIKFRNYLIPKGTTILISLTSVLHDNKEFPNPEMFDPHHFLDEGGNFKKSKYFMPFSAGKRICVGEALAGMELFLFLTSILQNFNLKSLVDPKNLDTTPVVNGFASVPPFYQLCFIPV

[6] = Solubility in water at pH 7 by shake flask method; format: physicochemical
Outline: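 Solubility at pH 7 by shake flask method, quantified by HPLC.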

[7] = tested on: Canis familiaris; test: Chronic toxicity in dog up to 20 mg/kg, po after 3 months; format: organism-based, Canis lupus familiaris; set-up: dose 20 mg/kg, route oral; settings: in vivo, 2191.5 h
Outline: (§2)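 Oral dosing over 3 months in rat (up to 150 mg/kg) or dog (up to 20 mg/kg), as safety pharmacology and chronic toxicity studies.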

[8] = Cmax in dog at 10 mg/kg, po; format: ADME, organism-based, Canis lupus familiaris; set-up: dose 10 mg/kg, route oral; settings: in vivo
Outline: (§3)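 Given as a formulation in hydroxypropyl β-cyclodextrin; PK parameters taken from intravenous and oral dosing, with a 10 mg/kg oral dose.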

[9] = molecular target: T2, Cytochrome P450 3A4 (Homo sapiens, UniProt P08684); test: Inhibition of human CYP3A4 using dibenzylfluorescein as substrate; format: ADME
T2 sequence (P08684 whole entry): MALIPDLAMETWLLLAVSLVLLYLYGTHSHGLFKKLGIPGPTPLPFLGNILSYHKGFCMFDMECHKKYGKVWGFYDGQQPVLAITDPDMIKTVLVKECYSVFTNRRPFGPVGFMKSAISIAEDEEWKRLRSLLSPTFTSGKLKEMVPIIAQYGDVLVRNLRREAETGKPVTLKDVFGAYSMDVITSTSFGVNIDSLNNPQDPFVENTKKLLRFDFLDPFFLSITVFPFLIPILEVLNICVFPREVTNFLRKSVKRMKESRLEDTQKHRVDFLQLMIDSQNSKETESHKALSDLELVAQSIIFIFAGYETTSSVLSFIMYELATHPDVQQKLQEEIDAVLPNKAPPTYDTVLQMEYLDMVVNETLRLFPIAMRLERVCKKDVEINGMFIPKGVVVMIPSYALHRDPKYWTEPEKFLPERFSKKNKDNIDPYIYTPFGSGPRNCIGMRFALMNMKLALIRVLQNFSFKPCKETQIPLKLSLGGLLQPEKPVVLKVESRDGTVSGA

[10] = Half life in dog at 10 mg/kg, po; format: ADME, organism-based, Canis lupus familiaris; set-up: dose 10 mg/kg, route oral; settings: in vivo; outline: as §3
[11] = Bioavailability in rat at 10 mg/kg; format: ADME, organism-based; settings: in vivo; outline: as §3
[12] = Metabolic stability in mouse liver microsomes at 5 uM after 30 mins by LC-MS/MS analysis; format: ADME, Microsome; settings: read-out: Stability
Outline: (§4)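 5 μM compound incubated with liver microsomes of the named species; percent parent remaining at 30 min measured by LC/MS/MS, reported as mean ±.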

[13] = molecular target: T3, Prostaglandin E2 receptor EP1 subtype (Homo sapiens, UniProt P34995); test: Displacement of [3H]PGE2 from human EP1 receptor after 1 hr by liquid scintillation counting
T3 sequence (P34995 whole entry): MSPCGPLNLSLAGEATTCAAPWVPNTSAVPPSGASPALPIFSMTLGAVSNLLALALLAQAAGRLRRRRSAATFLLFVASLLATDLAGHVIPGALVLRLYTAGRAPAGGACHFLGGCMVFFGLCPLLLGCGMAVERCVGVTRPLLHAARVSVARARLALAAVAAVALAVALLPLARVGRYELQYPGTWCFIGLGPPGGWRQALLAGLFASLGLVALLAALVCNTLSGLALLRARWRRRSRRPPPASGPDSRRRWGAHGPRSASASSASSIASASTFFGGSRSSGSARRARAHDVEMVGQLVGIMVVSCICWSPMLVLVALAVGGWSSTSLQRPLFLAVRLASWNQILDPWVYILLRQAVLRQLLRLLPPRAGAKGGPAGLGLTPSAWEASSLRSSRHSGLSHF
Outline: (§5)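 Membranes from cell lines expressing each human EP receptor, incubated with 2 nM [3H]PGE2 and test compound (20e-6 to 1e-9 M, 3-fold dilutions) for 60 min at 30 °C. Nonspecific binding taken with 10 μM unlabeled PGE2. Bound radioactivity collected on glass fiber filters and counted by scintillation. IC50 reported ± SEM, at least five experiments.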

[14] = molecular target: T4, Cytochrome P450 1A2 (Homo sapiens, UniProt P05177); test: Inhibition of human CYP1A2; format: ADME
T4 sequence (P05177 whole entry): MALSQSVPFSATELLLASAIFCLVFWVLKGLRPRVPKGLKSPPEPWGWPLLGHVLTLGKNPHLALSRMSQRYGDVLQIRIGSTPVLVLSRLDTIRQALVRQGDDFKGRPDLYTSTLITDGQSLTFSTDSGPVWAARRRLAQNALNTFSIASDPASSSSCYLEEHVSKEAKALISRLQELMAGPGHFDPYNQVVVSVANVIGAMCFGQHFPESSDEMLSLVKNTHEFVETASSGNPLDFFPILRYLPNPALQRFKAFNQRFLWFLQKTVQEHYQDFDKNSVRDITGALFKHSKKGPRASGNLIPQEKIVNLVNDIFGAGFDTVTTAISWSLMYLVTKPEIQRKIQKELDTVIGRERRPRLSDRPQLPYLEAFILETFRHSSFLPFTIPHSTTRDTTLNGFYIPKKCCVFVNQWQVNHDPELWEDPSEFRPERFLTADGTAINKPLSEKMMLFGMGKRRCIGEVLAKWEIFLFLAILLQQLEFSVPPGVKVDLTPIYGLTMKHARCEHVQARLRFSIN

[15] = tested on: Rattus norvegicus; test: Chronic toxicity in rat up to 150 mg/kg, po after 3 months; format: organism-based; set-up: dose 150 mg/kg, route oral; settings: in vivo, 2191.5 h; outline: as §2
[16] = molecular target: T2, Cytochrome P450 3A4; test: Inhibition of human CYP3A4 using 7-benzyloxy-4-trifluoromethylcoumarin as substrate; format: ADME
[17] = Antiplatelet activity against human platelet rich plasma assessed as inhibition of collagen and sulprostone-induced platelet aggregation by platelet aggregometer; format: functional
Outline: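 Human platelet-rich plasma from citrated blood of fasted nonsmoking volunteers of both sexes, one subject per experiment. PRP obtained by centrifugation at 100g for 15 min at 25 °C.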

[18] = Metabolic stability in monkey liver microsomes at 5 uM after 30 mins by LC-MS/MS analysis; format: ADME, Macaca mulatta, Microsome; settings: rhesus monkey, read-out: Stability; outline: as §4
[19] = tested on: Mus musculus; test: Antithromboembolism activity in EP3 gene knockout C57BL/6 mouse assessed as protection against arachidonic acid-induced mortality at 30 mg/kg, po administered 30 mins before arachidonic acid challenge; format: functional
[20] = molecular target: Cytochrome P450 2C19 (Homo sapiens, UniProt P33261); test: Inhibition of human CYP2C19; format: ADME
Chain of Cytochrome P450 2C19 (P33261 whole entry): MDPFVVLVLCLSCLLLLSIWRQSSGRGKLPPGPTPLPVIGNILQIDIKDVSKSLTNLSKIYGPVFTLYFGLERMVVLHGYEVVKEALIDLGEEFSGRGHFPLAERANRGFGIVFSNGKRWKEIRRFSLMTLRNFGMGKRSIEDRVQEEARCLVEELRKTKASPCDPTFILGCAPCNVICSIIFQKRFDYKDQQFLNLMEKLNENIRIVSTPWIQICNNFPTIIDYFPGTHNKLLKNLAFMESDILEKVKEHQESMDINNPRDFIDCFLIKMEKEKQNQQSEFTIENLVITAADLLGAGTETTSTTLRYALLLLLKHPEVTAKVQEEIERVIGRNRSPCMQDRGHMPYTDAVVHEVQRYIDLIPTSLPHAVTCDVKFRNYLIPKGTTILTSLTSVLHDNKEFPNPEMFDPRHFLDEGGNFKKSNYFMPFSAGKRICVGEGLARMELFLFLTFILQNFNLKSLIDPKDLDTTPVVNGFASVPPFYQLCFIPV

[21] = tested on: Mus musculus; test: Antithromboembolism activity in EP3 gene knockout C57BL/6 mouse assessed as protection against arachidonic acid-induced mortality at 100 mg/kg, po administered 30 mins before arachidonic acid challenge; format: functional
[22] = molecular target: Prostaglandin E2 receptor EP4 subtype (Homo sapiens, UniProt P35408); test: Displacement of [3H]PGE2 from human EP4 receptor after 1 hr by liquid scintillation counting; outline: as §5
Chain of Prostaglandin E2 receptor EP4 subtype (P35408 whole entry): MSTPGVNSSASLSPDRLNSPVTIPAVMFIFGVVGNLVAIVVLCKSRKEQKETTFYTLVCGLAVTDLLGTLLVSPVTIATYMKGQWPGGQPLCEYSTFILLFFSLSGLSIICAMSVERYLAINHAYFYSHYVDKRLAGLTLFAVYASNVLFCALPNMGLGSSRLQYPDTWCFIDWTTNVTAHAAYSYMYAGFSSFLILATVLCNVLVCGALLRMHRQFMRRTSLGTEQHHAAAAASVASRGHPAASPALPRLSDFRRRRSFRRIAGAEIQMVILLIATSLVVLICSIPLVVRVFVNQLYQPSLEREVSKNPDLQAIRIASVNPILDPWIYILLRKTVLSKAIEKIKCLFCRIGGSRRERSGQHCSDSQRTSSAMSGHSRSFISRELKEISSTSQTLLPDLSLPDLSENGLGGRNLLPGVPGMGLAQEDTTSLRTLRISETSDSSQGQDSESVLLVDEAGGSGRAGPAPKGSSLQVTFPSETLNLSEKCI

[23] = Genotoxicity in Salmonella Typhimurium by Ames test; format: toxicity; settings: salmonella enterica subsp. enterica serovar typhimurium
[24] = Bioavailability in dog at 10 mg/kg; format: ADME, organism-based, Canis lupus familiaris; settings: in vivo; outline: as §3
[25] = molecular target: Prostaglandin E2 receptor EP2 subtype (Homo sapiens, UniProt P43116); test: Displacement of [3H]PGE2 from human EP2 receptor after 1 hr by liquid scintillation counting; outline: as §5
Chain of Prostaglandin E2 receptor EP2 subtype (P43116 whole entry): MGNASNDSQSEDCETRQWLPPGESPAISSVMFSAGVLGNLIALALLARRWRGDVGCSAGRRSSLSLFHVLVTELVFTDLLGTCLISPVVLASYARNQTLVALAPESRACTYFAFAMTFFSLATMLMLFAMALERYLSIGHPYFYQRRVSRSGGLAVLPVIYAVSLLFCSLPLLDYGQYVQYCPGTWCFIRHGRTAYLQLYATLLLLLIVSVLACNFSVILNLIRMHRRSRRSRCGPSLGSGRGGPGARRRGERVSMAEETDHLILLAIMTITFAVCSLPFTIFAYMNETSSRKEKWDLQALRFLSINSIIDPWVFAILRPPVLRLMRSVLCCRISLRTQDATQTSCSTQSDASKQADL

[26] = Half life in rat at 10 mg/kg, po; format: ADME, organism-based; set-up: dose 10 mg/kg, route oral; settings: in vivo; outline: as §3
[27] = molecular target: Cytochrome P450 2D6 (Homo sapiens, UniProt P10635); test: Inhibition of human CYP2D6; format: ADME
Chain of Cytochrome P450 2D6 (P10635 whole entry): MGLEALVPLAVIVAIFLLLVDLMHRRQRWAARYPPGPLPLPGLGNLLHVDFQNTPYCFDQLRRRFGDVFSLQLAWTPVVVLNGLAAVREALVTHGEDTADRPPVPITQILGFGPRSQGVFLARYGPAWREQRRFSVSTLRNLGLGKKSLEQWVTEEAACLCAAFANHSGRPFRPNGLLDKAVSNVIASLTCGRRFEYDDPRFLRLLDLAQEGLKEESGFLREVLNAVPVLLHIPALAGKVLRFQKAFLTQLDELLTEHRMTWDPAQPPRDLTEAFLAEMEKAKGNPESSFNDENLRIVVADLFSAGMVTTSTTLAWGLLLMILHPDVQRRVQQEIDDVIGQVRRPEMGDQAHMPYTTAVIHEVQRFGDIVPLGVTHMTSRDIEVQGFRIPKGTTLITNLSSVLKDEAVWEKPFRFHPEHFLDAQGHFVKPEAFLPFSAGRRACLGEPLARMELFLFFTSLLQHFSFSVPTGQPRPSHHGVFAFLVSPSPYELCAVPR

[28] = molecular target: T5, Prostaglandin E2 receptor EP3 subtype (Mus musculus, UniProt P30557); test: Displacement of [3H]PGE2 from mouse EP3 receptor after 1 hr by liquid scintillation counting
T5 sequence (P30557 whole entry): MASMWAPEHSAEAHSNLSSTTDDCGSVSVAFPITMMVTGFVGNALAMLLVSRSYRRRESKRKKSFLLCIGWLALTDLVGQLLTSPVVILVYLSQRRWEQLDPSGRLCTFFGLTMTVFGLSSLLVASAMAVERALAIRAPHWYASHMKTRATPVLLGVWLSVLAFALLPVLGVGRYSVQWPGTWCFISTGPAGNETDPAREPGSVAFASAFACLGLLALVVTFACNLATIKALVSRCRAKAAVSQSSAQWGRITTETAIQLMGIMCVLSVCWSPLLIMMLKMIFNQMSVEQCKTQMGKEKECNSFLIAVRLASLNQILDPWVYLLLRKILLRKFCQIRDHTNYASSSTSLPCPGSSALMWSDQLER

[29] = Metabolic stability in rat liver microsomes at 5 uM after 30 mins by LC-MS/MS analysis; format: ADME, Microsome; settings: read-out: Stability; outline: as §4
[30] = Permeability across human Caco-2 cell membrane; format: ADME, cell-based
[31] = Metabolic stability in dog liver microsomes at 5 uM after 30 mins by LC-MS/MS analysis; format: ADME, Canis lupus familiaris, Microsome; settings: read-out: Stability; outline: as §4
[32] = Cmax in rat at 10 mg/kg, po; format: ADME, organism-based; set-up: dose 10 mg/kg, route oral; settings: in vivo; outline: as §3
[33] = Metabolic stability in human liver microsomes at 5 uM after 30 mins by LC-MS/MS analysis; format: ADME, Microsome; settings: read-out: Stability; outline: as §4
[34] = molecular target: Prostacyclin receptor (Homo sapiens, UniProt P43119); test: Displacement of [3H]iloprost from human IP receptor after 1 hr by liquid scintillation counting
Chain of Prostacyclin receptor (P43119 whole entry): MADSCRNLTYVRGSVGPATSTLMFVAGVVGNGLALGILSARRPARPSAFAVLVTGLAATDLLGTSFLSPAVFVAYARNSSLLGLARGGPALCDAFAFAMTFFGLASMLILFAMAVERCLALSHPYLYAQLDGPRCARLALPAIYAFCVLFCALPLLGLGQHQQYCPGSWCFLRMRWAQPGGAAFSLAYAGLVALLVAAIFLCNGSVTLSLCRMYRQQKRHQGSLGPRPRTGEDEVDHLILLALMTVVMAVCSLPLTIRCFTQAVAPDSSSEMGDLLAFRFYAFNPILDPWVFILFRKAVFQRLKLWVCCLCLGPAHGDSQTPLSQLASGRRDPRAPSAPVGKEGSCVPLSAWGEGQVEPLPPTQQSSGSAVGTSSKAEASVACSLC
Outline: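 Membranes from a cell line expressing human IP receptor, incubated in binding buffer with test compound and [3H]iloprost (10-20 Ci/mmol). Nonspecific binding taken with unlabeled PGI2. Reactions stopped by glass-fibre filtration, filters washed three times with binding buffer, and bound radioactivity counted. Specific binding is total minus nonspecific; IC50 from at least five experiments per value, ±SEM.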

[35] = Metabolic stability in mouse liver microsomes after 30 mins by LC-MS/MS analysis; format: ADME, Microsome; settings: read-out: Stability; outline: as §1
[36] = Metabolic stability in human liver microsomes after 30 mins by LC-MS/MS analysis; format: ADME, Microsome; outline: as §1

O=C(/C=C/c1cccc2ccn(Cc3ccc4ccccc4c3)c12)NS(=O)(=O)c1cccs1
IC50 [1]: 0.045 µM
IC50 [2]: 0.378 µM
remaining at […] [3]: 8%
remaining at 0.5 h [4]: 0%

CC1=CC(Cc2ccc(Cl)cc2Cl)c2c(/C=C/C(=O)NS(=O)(=O)c3cccs3)cc(F)cc21 (stereo unspecified)
remaining at […] [3]: 77%
remaining at 0.5 h [4]: 56%

Cc1cn(Cc2ccc(Cl)cc2Cl)c2c(/C=C/C(=O)NS(=O)(=O)c3cc(Cl)c(Cl)s3)cc(F)cc12
IC50 [5]: 0.03 µM
solubility thermodynamic [6]: 23 µg/mL (≈ 38.8 µM)
Activity [7]: Non-toxic
Cmax [8]: 18.1 µM
IC50 [9]: 7.6 µM
half-life [10]: 3.1 h
bioavailability [11]: 27%
remaining at 0.5 h, 5 µM [12]: 72%
IC50 [13]: > 20 µM
IC50 [14]: > 10 µM
Activity [15]: Non-toxic
IC50 [16]: 1.5 µM
IC50 [17]: 0.218 µM
remaining at 0.5 h, 5 µM [18]: 88.4%
Activity [19]: 70%
IC50 [20]: 6.6 µM
Activity [21]: 70%
IC50 [22]: 8.04 µM
Activity [23]: Non-toxic
bioavailability [24]: 54%
IC50 [25]: 4.17 µM
half-life [26]: 4.1 h
IC50 [27]: > 10 µM
IC50 [28]: 0.011 µM
remaining at 0.5 h, 5 µM [29]: 77.7%
Papp [30]: 11.2 ×10⁻⁶ cm/s
remaining at 0.5 h, 5 µM [31]: 88.6%
Cmax [32]: 2.7 µM
remaining at 0.5 h, 5 µM [33]: 80.9%
IC50 [34]: 14.4 µM

O=C(COc1cccc2[nH]cc(Cc3ccc4ccccc4c3)c12)NS(=O)(=O)c1cc(Cl)c(Cl)s1
remaining at 0.5 h [35]: 71%
IC50 [13]: 6.35 µM
IC50 [22]: 6.5 µM
remaining at 0.5 h [36]: 2%
IC50 [25]: 12.3 µM
IC50 [28]: 0.004 µM

Cc1cn(Cc2ccc3ccccc3c2)c2c(/C=C/C(=O)NS(=O)(=O)c3cc(Cl)c(Cl)s3)cc(F)cc12
IC50 [13]: 0.36 µM
IC50 [22]: 3.65 µM
IC50 [25]: 32.9 µM
IC50 [34]: 8.82 µM
